Tests used:
Mu-type opioid receptor = Mu-type opioid receptor (Mus musculus, UniProt P42866); assay: Displacement of [3H]DAMGO from mu opioid receptor in mouse whole brain without cerebellum
[1] = molecular target: Kappa-type opioid receptor (Cavia porcellus, UniProt P41144); assay: Displacement of [3H]U69593 from kappa opioid receptor in guinea pig cerebellum
[2] = molecular target: Delta-type opioid receptor (Mus musculus, UniProt P32300); assay: Displacement of [3H]DPDPE from delta opioid receptor in mouse whole brain without cerebellum
[3] = molecular target: T1, Delta-type opioid receptor (Homo sapiens, UniProt P41143); assay: Agonist activity at human delta opioid receptor expressed in CHO cells assessed as stimulation of [35S]-GTPgammaS binding; assay type: functional, cell-based
Mus musculus = assay: Analgesic activity in sc dosed mouse assessed as inhibition of acetic acid-induced writhing response treated 15 mins before acetic acid challenge measured after 10 mins; assay type: functional
Summary of the method: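 Test agent given s.c. to mice; 15 min later, 0.6% acetic acid i.p. at 10 mL/kg. After a 10 min delay, abdominal constrictions were counted over the next 10 min. 8 mice per group; group means ± SEM; ED50 taken from the dose-response. Statistics by one-way ANOVA with Bonferroni test versus vehicle.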

[4] = molecular target: T2, Kappa-type opioid receptor (Homo sapiens, UniProt P41145); assay: Agonist activity at human kappa opioid receptor expressed in CHO cells assessed as stimulation of [35S]-GTPgammaS binding; assay type: functional, cell-based
[5] = molecular target: T2, Kappa-type opioid receptor; assay: Agonist activity at human kappa opioid receptor expressed in CHO cells assessed as stimulation of [35S]-GTPgammaS binding relative to U69593; assay type: functional, cell-based
[6] = molecular target: T1, Delta-type opioid receptor; assay: Agonist activity at human delta opioid receptor expressed in CHO cells assessed as stimulation of [35S]-GTPgammaS binding relative to DPDPE; assay type: functional, cell-based

Chain of Delta-type opioid receptor (Mus musculus, UniProt P32300) (P32300 whole entry): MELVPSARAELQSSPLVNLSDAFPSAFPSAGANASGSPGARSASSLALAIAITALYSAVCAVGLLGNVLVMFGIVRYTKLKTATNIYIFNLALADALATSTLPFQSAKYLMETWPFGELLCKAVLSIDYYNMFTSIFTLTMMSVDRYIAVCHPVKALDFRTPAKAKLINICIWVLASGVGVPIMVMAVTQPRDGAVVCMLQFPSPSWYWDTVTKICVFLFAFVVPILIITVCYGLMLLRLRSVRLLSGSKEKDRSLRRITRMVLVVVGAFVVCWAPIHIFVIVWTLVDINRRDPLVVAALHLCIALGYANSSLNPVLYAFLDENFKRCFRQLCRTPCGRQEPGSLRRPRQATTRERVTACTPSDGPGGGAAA
T2 sequence (P41145 whole entry): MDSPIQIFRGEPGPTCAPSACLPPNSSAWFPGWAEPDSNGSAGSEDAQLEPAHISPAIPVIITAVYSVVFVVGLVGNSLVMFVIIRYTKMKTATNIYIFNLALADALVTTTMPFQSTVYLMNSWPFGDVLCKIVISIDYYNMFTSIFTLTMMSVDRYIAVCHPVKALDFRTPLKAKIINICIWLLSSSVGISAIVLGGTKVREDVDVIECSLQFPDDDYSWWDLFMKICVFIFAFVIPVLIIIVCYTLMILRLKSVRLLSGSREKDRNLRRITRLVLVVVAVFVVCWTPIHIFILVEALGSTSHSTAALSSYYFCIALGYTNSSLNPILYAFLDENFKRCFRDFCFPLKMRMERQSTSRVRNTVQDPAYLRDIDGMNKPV
Chain of Kappa-type opioid receptor (Cavia porcellus, UniProt P41144) (P41144 whole entry): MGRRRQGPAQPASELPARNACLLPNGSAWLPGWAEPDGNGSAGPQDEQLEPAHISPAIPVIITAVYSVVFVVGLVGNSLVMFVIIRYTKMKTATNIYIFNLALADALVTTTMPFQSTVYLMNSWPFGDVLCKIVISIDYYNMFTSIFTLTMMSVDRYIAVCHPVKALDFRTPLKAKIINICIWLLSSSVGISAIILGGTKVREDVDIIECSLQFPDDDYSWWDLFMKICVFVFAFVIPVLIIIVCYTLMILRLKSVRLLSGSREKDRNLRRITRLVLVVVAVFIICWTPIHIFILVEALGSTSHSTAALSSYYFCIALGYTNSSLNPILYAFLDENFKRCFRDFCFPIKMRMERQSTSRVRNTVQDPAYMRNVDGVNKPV
Chain of Mu-type opioid receptor (P42866 whole entry): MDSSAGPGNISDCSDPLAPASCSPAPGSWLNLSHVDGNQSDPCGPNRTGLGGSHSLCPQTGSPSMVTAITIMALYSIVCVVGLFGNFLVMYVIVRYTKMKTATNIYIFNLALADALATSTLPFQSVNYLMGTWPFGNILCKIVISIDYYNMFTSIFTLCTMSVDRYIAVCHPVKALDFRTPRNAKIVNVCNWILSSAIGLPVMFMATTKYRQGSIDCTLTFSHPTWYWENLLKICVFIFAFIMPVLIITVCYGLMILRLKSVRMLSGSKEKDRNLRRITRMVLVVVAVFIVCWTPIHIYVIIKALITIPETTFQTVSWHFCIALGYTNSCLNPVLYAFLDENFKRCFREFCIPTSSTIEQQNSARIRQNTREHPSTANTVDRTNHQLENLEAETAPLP
T1 sequence (P41143 whole entry): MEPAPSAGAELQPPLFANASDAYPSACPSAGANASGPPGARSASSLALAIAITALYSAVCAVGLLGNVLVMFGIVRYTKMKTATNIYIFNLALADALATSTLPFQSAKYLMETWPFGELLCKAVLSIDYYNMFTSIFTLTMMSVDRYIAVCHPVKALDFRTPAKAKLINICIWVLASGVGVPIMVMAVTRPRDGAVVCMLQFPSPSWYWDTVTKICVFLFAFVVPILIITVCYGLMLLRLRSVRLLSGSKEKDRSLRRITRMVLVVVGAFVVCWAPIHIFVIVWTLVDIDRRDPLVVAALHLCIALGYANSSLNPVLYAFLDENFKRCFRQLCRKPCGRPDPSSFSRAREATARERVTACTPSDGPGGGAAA

SMILES	Ki (Mu-type opioid receptor) [nM]	Ki [1] [nM]	Ki [2] [nM]	other results
C[C@@]1(c2cccc(O)c2)O[C@H]2CO[C@H]3CO[C@@H]1N32 (relative stereo)	> 1000	> 1000	> 1000	
COc1cccc([C@]2(C)O[C@H]3CO[C@@H]4N3[C@H]2O[C@]4(C)c2cccc(OC)c2)c1 (relative stereo)	> 1000	> 1000	> 1000	
C[C@@]1(c2cccc(O)c2)O[C@@H]2N3[C@H](CO[C@H]31)O[C@]2(C)c1cccc(O)c1 (relative stereo)	> 1000	> 1000	> 1000	
C[C@@]1(c2cccc(O)c2)O[C@H]2CO[C@@H]3N2[C@H]1O[C@]3(C)c1cccc(O)c1 [listing 1 of 2 here]	> 1000	4.63	> 1000	EC50 [3]: 83.7 nM; ED50 (Mus musculus): 3.5 mg/kg; EC50 [4]: 50.3 nM
C[C@@]1(c2cccc(O)c2)O[C@@H]2N3[C@H]1O[C@](C)(c1cccc(O)c1)[C@@H]3O[C@]2(C)c1cccc(O)c1 (relative stereo)	928	> 1000	> 1000	
C[C@@]1(c2cccc(O)c2)O[C@H]2CO[C@@H]3N2[C@H]1O[C@]3(C)c1cccc(O)c1 (relative stereo) [listing 1 of 2 here]				Emax [5]: 98.2%
C[C@@]1(c2cccc(O)c2)O[C@H]2CO[C@@H]3N2[C@H]1O[C@]3(C)c1cccc(O)c1 [listing 2 of 2 here]				Emax [5]: 96.8%; Activity (Mus musculus): Dose-dependent effect; Emax [6]: 23.4%
C[C@]1(c2cccc(O)c2)O[C@H]2CO[C@H]3CO[C@@H]1N32 (relative stereo)	> 1000	> 1000	> 1000	
COc1cccc([C@]2(C)O[C@H]3CO[C@@H]4N3[C@H]2O[C@]4(C)c2cccc(O)c2)c1 (relative stereo)	> 1000	> 1000	> 1000	
CC1(c2cccc(O)c2)OC2COC3N2C1OC3(C)c1cccc(O)c1 (stereo not given)	293	> 1000	651	
C[C@]1(c2cccc(O)c2)O[C@H]2CO[C@@H]3N2[C@H]1O[C@]3(C)c1cccc(O)c1 (relative stereo)	> 1000	> 1000	> 1000	
C[C@@]1(c2cccc(O)c2)O[C@@H]2N3[C@H]1O[C@@](C)(c1cccc(O)c1)[C@@H]3O[C@@]2(C)c1cccc(O)c1 (relative stereo)	> 1000	> 1000	> 1000	
C[C@@]1(c2cccc(O)c2)O[C@H]2CO[C@@H]3N2[C@H]1O[C@@]3(C)c1cccc(O)c1 (relative stereo)	735	793	> 1000	
C[C@@]1(c2cccc(O)c2)O[C@H]2CO[C@@H]3N2[C@H]1O[C@]3(C)c1cccc(O)c1 (relative stereo) [listing 2 of 2 here]	> 1000	6.09	> 1000	EC50 [4]: 97.5 nM
C[C@@]1(c2cccc(O)c2)O[C@@H]2N3[C@H]1O[C@](C)(c1cccc(O)c1)[C@@H]3O[C@@]2(C)c1cccc(O)c1 (relative stereo)	652	667	> 1000	
COc1cccc([C@@]2(C)O[C@@H]3N4[C@H](CO[C@H]42)O[C@@]3(C)c2cccc(O)c2)c1 (relative stereo)	> 1000	52.8	> 1000	
